Tests used:
Type in all cases: functional
[1] = system: Mus musculus; test: Compound was evaluated for the antinociceptive response after intravenous administration using hot-plat test (55+/-1 degree Celsius) in mice (for jump latency time) at the dose of 0.75*10e-6 mol/mice and 0.46*10e-6 mol/mice respectively
How it was run: (§1)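 Mice on a hot plate held at 55 ± 0.5 °C inside a glass cylinder, tested 15 min after iv dosing. Read-out was latency to jump, with a 240 s cutoff. % analgesia = (test − control latency)/(cutoff − control latency) × 100. Groups compared by ANOVA followed by Dunnett's t test.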

[2] = system: Mus musculus; test: Compound was evaluated for the percentage of analgesic effect in mice at the time of 15 min after intravenous administration of dose 0.75*10e-6 mol/mice and 0.46*10e-6 mol/mice respectively; how it was run: as §1
[3] = system: Mus musculus; test: Compound (20 mg/kg) was evaluated for the percentage of analgesic effect in mice at the time of 15 min after intravenous administration of dose 0.57*10e-6 mol/mouse; how it was run: as §1
[4] = system: Mus musculus; test: Compound (20 mg/kg) was evaluated for the antinociceptive response after intravenous administration using hot-plat test (55+/-1 degree Celsius) in mice(for jump latency time) at the dose of 0.57*10e-6 mol/mouse; how it was run: as §1
[5] = system: Mus musculus; test: Compound was evaluated for the antinociceptive response after intravenous administration using hot-plat test (55+/-1 degree Celsius) in mice (for jump latency time) at the dose of 5 mg/kg; how it was run: as §1
[6] = system: Mus musculus; test: Compound was evaluated for the antinociceptive response after intravenous administration using hot-plat test (55+/-1 degree Celsius) in mice (for jump latency time) at the dose of 0 mg/kg; how it was run: as §1
[7] = system: Mus musculus; test: Compound was evaluated for the percentage of analgesic effect in mice at the time of 15 min after intravenous administration of dose 10 mg/kg; how it was run: as §1
[8] = system: Mus musculus; test: Compound was evaluated for the antinociceptive response after intravenous administration using hot-plat test (55+/-1 degree Celsius) in mice (for jump latency time) at the dose of 10 mg/kg; how it was run: as §1
[9] = system: Mus musculus; test: Compound was evaluated for the percentage of analgesic effect in mice at the time of 15 min after intravenous administration of dose 1 mg/kg; how it was run: as §1
[10] = system: Mus musculus; test: Compound was evaluated for the percentage of analgesic effect in mice at the time of 15 min after intravenous administration of dose 5 mg/kg; how it was run: as §1
[11] = system: Mus musculus; test: Compound was evaluated for the antinociceptive response after intravenous administration using hot-plat test (55+/-1 degree Celsius) in mice (for jump latency time) at the dose of 1 mg/kg; how it was run: as §1

CSCCC(N)CSSCC(N)CCSC.O=C(NC(Cc1ccccc1)C(=O)OCc1ccccc1)C(CSSCC(Cc1ccccc1)C(=O)NC(Cc1ccccc1)C(=O)OCc1ccccc1)Cc1ccccc1 (stereo not given)
Jump latency time [1]: 126 s | Analgesia [2]: 32.2%

CSCCC(N)CSSCC(Cc1ccccc1)C(=O)NC(Cc1ccccc1)C(=O)OCc1ccccc1 (stereo not given)
Analgesia [3]: 92.1% | Jump latency time [4]: 236 s

N[C@H](CSC(=O)CCC(=O)SCC(Cc1ccccc1)C(=O)NCC(=O)OCc1ccccc1)Cc1ccccc1 (stereo not given in full)
Jump latency time [5]: 46.5 s | Jump latency time [6]: 48.7 s | Analgesia [7]: 12% | Jump latency time [8]: 71.7 s

CC(=O)SCC(Cc1ccccc1)C(=O)NCC(=O)SC[C@@H](N)Cc1ccccc1 (stereo not given in full)
Jump latency time [5]: 80.4 s | Jump latency time [6]: 56.7 s | Analgesia [9]: 9% | Analgesia [10]: 13% | Jump latency time [11]: 74.1 s | Analgesia [7]: 63% | Jump latency time [8]: 143 s

— ChEMBL document CHEMBL1125469, “"Mixed inhibitor-prodrug" as a new approach toward systemically active inhibitors of enkephalin-degrading enzymes” (1992)
